Experimental data as given in ChEMBL document CHEMBL1139307, “1-Naphthyl and 4-indolyl arylalkylamines as selective monoamine reuptake inhibitors” (Bioorg Med Chem Lett, 2009).

Experiments:
Transporter = Transporter (Rattus norvegicus, UniProt Q63380); test: Displacement of [3H]nisoxetine from Sprague-dawley rat NET by liquid scintillation spectrophotometry
[1] = target: Sodium-dependent serotonin transporter (Rattus norvegicus, UniProt P31652); test: Displacement of [3H]citalopram from SERT in Sprague-dawley rat frontal cortex by liquid scintillation spectrophotometry; type: tissue-based
Sodium-dependent serotonin transporter, sequence (P31652 whole entry): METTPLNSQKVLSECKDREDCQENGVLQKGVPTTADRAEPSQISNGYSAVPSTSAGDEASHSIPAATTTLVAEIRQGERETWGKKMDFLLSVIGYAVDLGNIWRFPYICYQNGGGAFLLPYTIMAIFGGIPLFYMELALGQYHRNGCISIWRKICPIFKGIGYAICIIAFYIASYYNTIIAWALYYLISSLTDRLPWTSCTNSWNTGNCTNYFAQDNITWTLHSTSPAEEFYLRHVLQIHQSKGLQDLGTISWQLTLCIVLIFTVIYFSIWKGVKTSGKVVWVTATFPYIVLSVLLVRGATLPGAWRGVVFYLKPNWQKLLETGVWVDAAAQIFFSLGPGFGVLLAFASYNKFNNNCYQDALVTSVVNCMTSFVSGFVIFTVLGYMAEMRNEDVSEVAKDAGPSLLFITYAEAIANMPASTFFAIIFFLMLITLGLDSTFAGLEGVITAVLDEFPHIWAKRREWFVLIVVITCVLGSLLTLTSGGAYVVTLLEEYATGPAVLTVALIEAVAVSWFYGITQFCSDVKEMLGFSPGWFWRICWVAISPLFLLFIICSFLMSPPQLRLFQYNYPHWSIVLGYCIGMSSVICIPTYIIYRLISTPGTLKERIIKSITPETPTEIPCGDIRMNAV

[2] = target: Sodium-dependent dopamine transporter (Rattus norvegicus, UniProt P23977); test: Displacement of [125I]RTI55 from DAT in Sprague-dawley rat striatum by liquid scintillation spectrophotometry
Sodium-dependent dopamine transporter, sequence (P23977 whole entry): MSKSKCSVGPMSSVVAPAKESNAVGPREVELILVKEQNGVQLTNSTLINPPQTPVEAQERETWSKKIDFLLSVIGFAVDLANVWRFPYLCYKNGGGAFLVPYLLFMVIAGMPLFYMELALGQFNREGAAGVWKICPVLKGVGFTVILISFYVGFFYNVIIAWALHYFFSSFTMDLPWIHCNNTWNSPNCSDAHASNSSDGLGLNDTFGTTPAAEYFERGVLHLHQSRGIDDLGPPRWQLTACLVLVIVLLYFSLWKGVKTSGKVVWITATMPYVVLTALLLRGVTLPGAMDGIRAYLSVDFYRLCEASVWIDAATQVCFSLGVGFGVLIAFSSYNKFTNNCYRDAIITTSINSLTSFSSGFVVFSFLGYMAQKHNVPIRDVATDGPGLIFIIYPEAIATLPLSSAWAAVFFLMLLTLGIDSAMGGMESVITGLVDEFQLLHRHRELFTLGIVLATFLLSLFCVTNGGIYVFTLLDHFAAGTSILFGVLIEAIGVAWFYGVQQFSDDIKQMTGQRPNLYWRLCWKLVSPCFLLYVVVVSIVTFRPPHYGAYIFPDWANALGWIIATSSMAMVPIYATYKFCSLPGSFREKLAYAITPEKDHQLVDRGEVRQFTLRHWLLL
Outline: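 Membranes from tissue homogenized in 10 vol of 0.32 M sucrose/10 mM sodium phosphate buffer, pH 7.4, and spun three times at 48,000g for 10 min. Cold-Tris filtration used BSA-presoaked GF/B filters, with WF-23 defining non-specific binding.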

Transporter, sequence (Q63380 whole entry): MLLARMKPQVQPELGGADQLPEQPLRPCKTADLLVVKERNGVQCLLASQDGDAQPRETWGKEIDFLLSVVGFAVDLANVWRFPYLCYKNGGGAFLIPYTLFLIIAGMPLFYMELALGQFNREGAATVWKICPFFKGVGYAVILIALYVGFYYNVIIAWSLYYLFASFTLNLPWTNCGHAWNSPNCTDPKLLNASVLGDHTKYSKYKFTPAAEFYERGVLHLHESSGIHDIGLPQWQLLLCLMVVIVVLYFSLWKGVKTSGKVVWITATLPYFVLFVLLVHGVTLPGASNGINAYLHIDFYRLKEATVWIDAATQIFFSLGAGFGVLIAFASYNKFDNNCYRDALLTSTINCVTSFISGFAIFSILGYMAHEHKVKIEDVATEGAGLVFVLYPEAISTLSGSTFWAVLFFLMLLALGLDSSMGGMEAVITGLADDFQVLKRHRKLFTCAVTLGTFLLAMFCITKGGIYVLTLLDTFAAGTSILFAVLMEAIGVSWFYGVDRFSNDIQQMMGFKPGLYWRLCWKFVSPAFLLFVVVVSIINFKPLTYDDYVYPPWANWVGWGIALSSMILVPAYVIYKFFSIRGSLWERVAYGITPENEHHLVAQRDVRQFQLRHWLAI

| Structure (SMILES) | Ki (Transporter) [nM] | Ki [1] [nM] | IC50 [2] [nM] |
| --- | --- | --- | --- |
| CNCC[C@@H](c1ccc(Cl)c(Cl)c1)c1cccc2ccccc12 | 1630 | 86 | 35.8 |
| CNCCC[C@@H](c1ccc(Cl)c(Cl)c1)c1cccc2[nH]ccc12 | 360 | 2.72 | 14.3 |
| CNCC[C@@H](c1ccc(Cl)c(Cl)c1)c1cccc2[nH]ccc12 | 35.4 | 3.63 | 14.9 |
| CNCC[C@H](c1cccs1)c1cccc2[nH]ccc12 | 13.8 | 31.9 |  |
| CNCCC[C@@H](c1cccs1)c1cccc2ccccc12 | 109 | 9.5 | 405 |
| CNCCC[C@H](c1ccc(Cl)c(Cl)c1)c1cccc2[nH]ccc12 | 4840 | 0.82 | 3.8 |
| CNCC[C@H](c1ccc(Cl)c(Cl)c1)c1cccc2ccccc12 | 1640 | 5.3 | 9.7 |

More lines, now with the values ahead:

| Ki (Transporter) [nM] | Ki [1] [nM] | IC50 [2] [nM] | Structure (SMILES) |
| --- | --- | --- | --- |
| 52.1 | 30.2 | 309 | CNCC[C@H](c1cccs1)c1cccc2ccccc12 |
| 2480 | 4.1 | 61.2 | CNCCC[C@H](c1ccc(Cl)c(Cl)c1)c1cccc2ccccc12 |
| 139 | 12.1 | 230 | CNCC[C@@H](c1cccs1)c1cccc2ccccc12 |
| 9 | 72.9 | 318 | CNCCC[C@H](c1cccs1)c1cccc2[nH]ccc12 |
| 102 | 166 |  | CNCC[C@@H](c1cccs1)c1cccc2[nH]ccc12 |
| 95 | 1.68 | 7.21 | CNCC[C@H](c1ccc(Cl)c(Cl)c1)c1cccc2[nH]ccc12 |
| > 10000 | 49.9 | 209 | CNCCC[C@@H](c1ccc(Cl)c(Cl)c1)c1cccc2ccccc12 |
| 79.7 | 271 | 957 | CNCCC[C@@H](c1cccs1)c1cccc2[nH]ccc12 |
| 7.9 | 39.7 | 466 | CNCCC[C@H](c1cccs1)c1cccc2ccccc12 |
